Assay results from PubChem BioAssay AID492951 (Molecular Libraries Program, Specialized Chemistry Center, …, 2010).
A number with no mark means an inactive call. The source made the active and inactive calls.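 The calls were made as follows: active = inhibition above 10%; inactive = the rest.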

Target: Hexokinase-4 (Homo sapiens) (UniProt P35557)
Test: hGlck enzyme activity off-target inhibitors – biochemical, recombinant hGlck, counter-screen for TbHK1 inhibitor project (AID 492951)
Conditions: G6PDH-coupled NADH absorbance 340 nm, at 10 µM; hits give high values
In short: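 Test system: purified recombinant human glucokinase (HK4) with G6PDH coupling enzyme / Reagent: 20 mM glucose as reaction starter, plus 1 mM ATP / Timing: 10 min room-temperature compound-enzyme preincubation before glucose addition / Measured by: A340 of NADH / Repeats: three replicates per compound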

Chain of Hexokinase-4 (Homo sapiens) (P35557 whole entry, looked up): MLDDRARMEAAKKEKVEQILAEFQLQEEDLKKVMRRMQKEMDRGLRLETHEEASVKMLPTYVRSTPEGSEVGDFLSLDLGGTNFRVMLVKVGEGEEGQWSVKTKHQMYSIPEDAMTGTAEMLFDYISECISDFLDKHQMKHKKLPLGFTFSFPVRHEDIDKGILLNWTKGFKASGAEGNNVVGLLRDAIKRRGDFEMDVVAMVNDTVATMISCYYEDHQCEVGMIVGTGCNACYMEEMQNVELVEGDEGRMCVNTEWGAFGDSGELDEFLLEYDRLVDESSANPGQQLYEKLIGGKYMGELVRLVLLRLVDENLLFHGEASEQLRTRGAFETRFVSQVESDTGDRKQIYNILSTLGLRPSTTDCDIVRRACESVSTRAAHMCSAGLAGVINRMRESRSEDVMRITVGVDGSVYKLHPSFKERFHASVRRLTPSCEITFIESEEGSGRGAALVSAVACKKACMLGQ

Compound	inhibition	outcome
O=C(Cn1sc2ccccc2c1=O)Nc1ccc(Br)cc1	33.8% (active)	
CC(C)(C)c1ccc(C(=O)Nc2c(C(=O)O)ccc(Cl)c2Cl)cc1		inactive
COc1ccc(C(=O)NC(CC(=O)O)c2cccc(Cl)c2)cc1 (stereo not drawn)		inactive
O=c1c(Br)csn1-c1ccc(Br)cc1	32.2% (active)	
O=c1c2ccccc2on1-c1ccccc1		inactive
O=C(Nc1ccccc1)c1cc(F)ccc1S	3.6%	
O=C(c1ccccc1)n1sc2ccccc2c1=O		inactive
O=c1s[nH]c2ccccc12	48.8% (active)	
COc1ccc(C(=O)Nc2ccccc2-c2nn[nH]n2)cc1		inactive
CC(C)(C)c1ccc(C(=O)Nc2cc(Cl)ccc2O)cc1		inactive
O=C(Cn1sc2ccccc2c1=O)Nc1ccccc1I	14.5% (active)	
O=C(Nc1cc(Cl)ccc1C(=O)O)c1ccc(C2CCCC2)cc1	21.1% (active)	
Cc1ccc(C(=O)Nc2cc(Cl)ccc2C(=O)O)c(C)c1	12.5% (active)	
O=C(Nc1cc(Cl)ccc1C(=O)O)c1ccc2c(c1)CCC2	12.2% (active)	
CN(C)c1ccc(C(=O)Nc2cc(Cl)ccc2C(=O)O)cc1		inactive
Cc1ccc(-n2sc3cc(F)ccc3c2=O)c(C)c1	55.6% (active)	
O=c1c2ccccc2sn1-c1ccccc1F	28.9% (active)	
COc1cc(C(=O)Nc2cc(Cl)ccc2C(=O)O)cc(OC)c1OC		inactive
Cc1ccccc1N1Cc2ccccc2C1=O		inactive

Compound	inhibition	outcome
COC(=O)c1ccc(Cl)cc1NC(=O)c1ccc(OC)cc1	18.2% (active)	
O=C(Cn1sc2cc(F)ccc2c1=O)Nc1ccccc1	39.6% (active)	
CCCCCCCC(=O)Nc1cc(Cl)ccc1C(=O)O		inactive
COc1ccc(C(=O)Nc2cc(Cl)c(C)cc2C(=O)O)cc1	17.6% (active)	
O=c1c2cc(F)ccc2sn1-c1ccccc1	50.1% (active)	
O=C(O)c1ccc(Cl)cc1NC(=O)C1CCOCC1		inactive
O=C(Nc1cc(Cl)ccc1C(=O)O)c1ccc(-c2ccccc2)cc1	27.6% (active)	
CC(=O)Nc1cc(Cl)ccc1C(=O)O		inactive
O=C(Cn1sc2ccccc2c1=O)NCc1ccccc1		inactive
N#Cc1ccc(Oc2ccc3c(c2)B(O)OC3)cc1		inactive
O=c1c2ccccc2sn1-c1cccc(F)c1	28.2% (active)	
O=C(NCc1ccccc1)n1sc2ccccc2c1=O	38.3% (active)	
O=c1c2ccccc2sn1-c1cccc(Cl)c1	34.9% (active)	
O=c1c2cc([N+](=O)[O-])ccc2sn1-c1ccccc1	11.4% (active)	
Cc1ccc(C(=O)Nc2cc(Cl)ccc2C(=O)O)cc1C		inactive
COc1ccc2sn(-c3ccccc3)c(=O)c2c1	13.6% (active)	
O=C1c2ccccc2S(=O)N1c1cccc(F)c1 (stereo not drawn)	8.84%	
COc1ccc(C(=O)NC(C(=O)O)c2ccccc2)cc1 (stereo not drawn)		inactive
COc1cccc(C(=O)Nc2cc(Cl)ccc2C(=O)O)c1		inactive
